# Results reported in PubChem BioAssay.
# Calls of active or inactive are those of the source.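 Rule for the calls: active = growth inhibition above 25% in both replicates, a cutoff set 3 SD above the mean; inconclusive = above 25% in only one replicate; inactive = the rest.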
# Experiment: OD615 S. cerevisiae growth inhibition, permissive medium, pilot counter-assay, permissive growth control for S. cerevisiae lifespan shortening project (AID 705)
# Conditions: OD615, 24 h, at 10 µM, active compounds read high
# Method in brief: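 System: S. cerevisiae with engineered DeaD lifespan system. Medium: SC raffinose/galactose permissive medium. Doses: single compound dose of 10 µM, 0.25% DMSO final. Schedule: 24 h exposure, 30 °C. Measured by: OD615 turbidity read. Read-out: growth inhibition.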
row,Compound,growth inhibition
1,COCCNS(=O)(=O)c1cccc2cccnc12,-1.37% (inactive)
2,Cc1ccc(C)c(N2CCN(C(=O)CCS(=O)(=O)c3cccc4nonc34)CC2)c1,-16.3% (inactive)
3,Cc1cccc(-n2ccnc2SCC(=O)Nc2nnc(C)s2)c1,-5.12% (inactive)
4,CC(=O)CSc1nc2ccc(Nc3nc(N4CCOCC4)nc(N4CCOCC4)n3)cc2s1,15.1% (inactive)
5,CCOC(=O)c1c(CN(CC)CC)oc2cc(Br)c(O)cc12,-0.115% (inactive)
6,CCc1ccc2nc(NC3=NCN(CCOC)CN3)nc(C)c2c1,-2.2% (inactive)
7,CCN(Cc1ccccc1)S(=O)(=O)c1ccc(S(=O)(=O)N2CCN(CCC#N)CC2)cc1,-8.36% (inactive)
8,CCCCS(=O)CC(COCc1ccccc1)OC(=O)CSc1nc(C)cc(C)n1 (stereo unspecified),-8.16% (inactive)
9,COc1ccc(C(=O)N2CCC(C(=O)Nc3ccc(OC)c(OC)c3)CC2)cc1,-6.75% (inactive)
10,CSC1=NCCN1C(=O)Cc1ccc(Cl)cc1,1.21% (inactive)
11,O=C1NCCCC1C(=O)N1CCN(C(c2ccccc2)c2ccccc2)CC1 (stereo unspecified),6.11% (inactive)
12,O=C(CCNS(=O)(=O)c1cccc2nsnc12)NC1CCCc2ccccc21 (stereo unspecified),-9.18% (inactive)
13,COc1ccc(C(=O)N2CCN(c3ccc(C)cc3C)CC2)cc1OC,-12.4% (inactive)
14,CCc1ccccc1N1CSC2=C(C#N)C(c3ccccc3F)CC(=O)N2C1 (stereo unspecified),-2.74% (inactive)
15,CN1C(=O)CC(N2CCN(c3ncccn3)CC2)C1=O (stereo unspecified),1.35% (inactive)
16,CCCCN(C)CCNC(=O)Cn1c(=O)sc2ccccc21,-0.71% (inactive)
